# Experimental data published in PubChem BioAssay AID624060 (Southern Research Specialized Biocontainment Screening …, 2012).
# Tested on: UPEC UTI89 capsule, orcinol assay OD572
# Assay: bacterial K capsule biogenesis inhibition, UTI89 – orcinol colorimetric, OD572, set 2, orthogonal assay for bacterial capsule biogenesis inhibitors, confirmation (AID 624060)
# Settings: at 100 µM; hits give low values
# How it was run: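 Test system: Uropathogenic Escherichia coli strain UTI89 with ΔkpsM export-deficient mutant / Compound dosing: one dose, 100 µM / Control set: ΔkpsM capsule-export-deficient strain as low-capsule reference / Detection: orcinol colorimetry of hydrolysed, purified capsular polysaccharide, absorbance 572 nm / Timing: acid hydrolysis of released polysaccharide, 1 h at 80 °C, pH 2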
smiles,measurement,value
CCOc1ccc(-c2cc(NC(=O)c3c(F)cccc3F)c(C(=O)O)s2)cc1,capsule formation,21%
